Experimental data: ChEMBL document CHEMBL1149264, “Discovery of novel phenolic antioxidants as inhibitors of vascular cell adhesion molecule-1 expression for use in chronic inflammatory diseases” (J Med Chem, 2004)
Blank lines part the entries; values can stand above or below the compound they belong to. Active and inactive are the calls of the source. The calls are words filed in the database; no cut-off is given here.

What was measured:
[1] = Inhibition of TNF-alpha-stimulated VCAM1 expression in endothelial cells; type: functional, cell-based; settings: Homo sapiens, Endothelial cell
Syrian golden hamster [2] = test: Effect on LDL level in hypercholesterolemic golden Syrian hamster; type: functional, Mesocricetus auratus; design: unit not given here
Outline: (§1)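 Male golden Syrian hamsters (110-120 g), housed singly, given compound mixed into powdered chow at 150 mg/kg/d for two weeks. After an overnight fast and ketamine/xylazine i.p. anesthesia, blood was taken by cardiac puncture or abdominal aorta. Plasma was fractionated by FPLC and lipoprotein cholesterol measured enzymatically. Dunnett's test against controls.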

Syrian golden hamster [3] = test: Effect on HDL level in hypercholesterolemic golden Syrian hamster; type: functional, Mesocricetus auratus; design: unit not given here; outline: as §1
Mus musculus [4] = test: Inhibition of mBSA-induced paw-swelling in DTH BALB/c mouse model at 50 mg/kg, sc; type: functional; settings: route subcutaneous
Outline: (§2)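 Male BALB/c mice (20-25 g) sensitized on day 0 with intradermal abdominal mBSA (5 mg/mL)/Freund's complete adjuvant 1:1 emulsion. On day 7 challenged with mBSA in the right hind footpad, saline in the left. Compound given s.c. 24 h and 2 h before challenge; cyclosporin A 20 mg/kg as reference. Feet weighed 24 h post-challenge; swelling inhibition relative to vehicle group (100%). ANOVA with Fisher's PLSD.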

[5] = Inhibition of LPS-induced IL1-beta secretion in human PBMN cells by ELISA; type: functional, cell-based
Outline: (§3)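 Fresh cryopreserved human PBMCs at 1 million cells/mL in lymphocyte growth media-3 were pretreated with compound for 1 h, then stimulated with LPS 1 μg/mL for a further 2 h with compound present. Secreted TNF-α, IL-6 and IL-1β in conditioned media measured by human ELISA, in duplicate (mean ± SD). Experiments repeated at least three times.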

[6] = Inhibition of LPS-induced TNFalpha secretion in human PBMN cells by ELISA; type: functional, cell-based; outline: as §3
[7] = target: T1, Polyunsaturated fatty acid lipoxygenase ALOX15 (Homo sapiens, UniProt P16050); test: Inhibition of 15-lipoxygenase by LMB assay
T1 sequence (P16050 whole entry): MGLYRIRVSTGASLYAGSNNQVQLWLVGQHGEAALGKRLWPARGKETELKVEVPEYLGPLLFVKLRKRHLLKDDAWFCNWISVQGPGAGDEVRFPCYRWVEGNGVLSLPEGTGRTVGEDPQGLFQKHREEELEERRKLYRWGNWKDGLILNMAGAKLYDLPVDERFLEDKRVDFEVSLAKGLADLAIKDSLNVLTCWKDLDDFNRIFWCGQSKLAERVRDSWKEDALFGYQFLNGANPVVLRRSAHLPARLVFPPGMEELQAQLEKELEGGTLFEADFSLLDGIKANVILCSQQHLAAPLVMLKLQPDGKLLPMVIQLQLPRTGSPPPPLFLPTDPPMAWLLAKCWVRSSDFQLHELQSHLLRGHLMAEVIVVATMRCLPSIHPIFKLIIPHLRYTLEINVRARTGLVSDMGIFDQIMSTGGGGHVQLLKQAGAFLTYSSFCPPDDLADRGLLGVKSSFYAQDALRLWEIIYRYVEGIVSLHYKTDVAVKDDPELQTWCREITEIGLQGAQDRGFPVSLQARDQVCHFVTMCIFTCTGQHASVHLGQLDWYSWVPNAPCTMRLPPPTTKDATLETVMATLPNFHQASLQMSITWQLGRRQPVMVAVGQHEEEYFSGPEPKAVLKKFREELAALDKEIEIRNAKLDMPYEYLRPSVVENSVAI

[8] = Inhibition of LPS-induced IL6 secretion in human PBMN cells by ELISA; type: functional, cell-based; outline: as §3
Mus musculus [9] = test: Inhibition of mBSA-induced paw-swelling in DTH BALB/c mouse model at 25 mg/kg, sc; type: functional; settings: route subcutaneous; outline: as §2
Rattus norvegicus [10] = test: Inhibition of paw edema in collagen 2-sensitized orally dosed rat model; type: functional, organism-based
Rattus norvegicus [11] = species on record: Rattus norvegicus; test: Inhibition of artheriosclerosis in allograft recipient rat; type: functional, organism-based
PBMN = test: Inhibition of LPS-induced IL1-beta secretion in human PBMN cells at 10 uM by ELISA; type: functional, cell-based; outline: as §3

IC50 [1]: 75 µM
Compound: C=CC(=O)OCCCCOc1c(C(C)(C)C)ccc(SC(C)(C)Sc2cc(C(C)(C)C)c(O)c(C(C)(C)C)c2)c1C(C)(C)C

IC50 [1]: 13 µM
Compound: CC(C)(Sc1cc(C(C)(C)C)c(O)c(C(C)(C)C)c1)Sc1ccc(C(C)(C)C)c(OCC(CO)CO)c1C(C)(C)C

IC50 [1]: 35 µM
Compound: CC(C)(Sc1cc(C(C)(C)C)c(O)c(C(C)(C)C)c1)Sc1ccc(C(C)(C)C)c(OC[C@@H](O)[C@@H](O)[C@@H](O)C(=O)O)c1C(C)(C)C
Activity (Syrian golden hamster [2]): 175
Activity (Syrian golden hamster [3]): 173

IC50 [5]: 2.2 µM
IC50 [6]: 1.8 µM
IC50 [1]: 15 µM
IC50 [7]: 12 µM
IC50 [8]: 1000 nM
Compound: CC(C)(Sc1cc(C(C)(C)C)c(O)c(C(C)(C)C)c1)Sc1ccc(C(C)(C)C)c(OC[C@@H](O)[C@@H](O)[C@H](O)[C@@H](O)CO)c1C(C)(C)C
inhibition in vivo at 50 mg/kg (Mus musculus [4]): 58%
Activity (Syrian golden hamster [2]): 30
inhibition in vivo at 25 mg/kg (Mus musculus [9]): 29%
Activity (Syrian golden hamster [3]): 94

IC50 [1]: 6 µM
Compound: CC(C)(Sc1cc(C(C)(C)C)c(O)c(C(C)(C)C)c1)Sc1ccc(C(C)(C)C)c(OCC(=O)NCCC(=O)O)c1C(C)(C)C

IC50 [1]: 7 µM
Compound: CN(CC(=O)O)C(=O)COc1c(C(C)(C)C)ccc(SC(C)(C)Sc2cc(C(C)(C)C)c(O)c(C(C)(C)C)c2)c1C(C)(C)C

IC50 [1]: 10 µM
Compound: CC(C)(Sc1cc(C(C)(C)C)c(O)c(C(C)(C)C)c1)Sc1cc(C(C)(C)C)c(OCC(=O)O)c(C(C)(C)C)c1 [CAMOBUCOL]
Activity (Syrian golden hamster [2]): 18
Activity (Syrian golden hamster [3]): 86
Activity (Rattus norvegicus [10]): Dose-dependent effect

IC50 [1]: 23 µM
Compound: CC(C)(Sc1cc(C(C)(C)C)c(O)c(C(C)(C)C)c1)Sc1ccc(C(C)(C)C)c(OCCCCC(=O)O)c1C(C)(C)C

IC50 [1]: 6 µM
Compound: CC(C)(Sc1cc(C(C)(C)C)c(O)c(C(C)(C)C)c1)Sc1ccc(C(C)(C)C)c(OCC(=O)NC(CO)CO)c1C(C)(C)C

IC50 [1]: 13 µM
Compound: CC(C)(Sc1cc(C(C)(C)C)c(O)c(C(C)(C)C)c1)Sc1ccc(C(C)(C)C)c(OC[C@@H](O)[C@@H](O)[C@@H](O)CO)c1C(C)(C)C
Activity (Syrian golden hamster [2]): 338
Activity (Syrian golden hamster [3]): 119

IC50 [1]: 33 µM
Compound: CC(=O)OC(CO)COc1c(C(C)(C)C)ccc(SC(C)(C)Sc2cc(C(C)(C)C)c(O)c(C(C)(C)C)c2)c1C(C)(C)C (centres undefined)

IC50 [1]: 13 µM
Compound: CC(C)(Sc1cc(C(C)(C)C)c(O)c(C(C)(C)C)c1)Sc1ccc(C(C)(C)C)c(OC[C@H]2OC(=O)[C@H](O)[C@@H]2O)c1C(C)(C)C

IC50 [5]: > 10 µM
IC50 [6]: > 10 µM
IC50 [1]: > 50 µM
IC50 [7]: > 125 µM
IC50 [8]: > 10000 nM
Compound: CC(C)(Sc1cc(C(C)(C)C)c(OCC(=O)O)c(C(C)(C)C)c1)Sc1ccc(C(C)(C)C)c(OCC(=O)O)c1C(C)(C)C

IC50 [1]: 16 µM
Compound: CC(C)(Sc1cc(C(C)(C)C)c(O)c(C(C)(C)C)c1)Sc1ccc(C(C)(C)C)c(OCC(O)CNCC(=O)O)c1C(C)(C)C (centres undefined)
Activity (Syrian golden hamster [2]): 190
Activity (Syrian golden hamster [3]): 146

IC50 [5]: 7.7 µM
IC50 [6]: 4 µM
IC50 [1]: 6 µM
IC50 [8]: 1700 nM
Compound: CC(C)(Sc1cc(C(C)(C)C)c(O)c(C(C)(C)C)c1)Sc1ccc(C(C)(C)C)c(OC[C@H](O)[C@@H](O)CO)c1C(C)(C)C
inhibition in vivo at 50 mg/kg (Mus musculus [4]): 58%
inhibition in vivo at 25 mg/kg (Mus musculus [9]): 29%

IC50 [1]: 6 µM
Compound: CC(C)(Sc1cc(C(C)(C)C)c(O)c(C(C)(C)C)c1)Sc1cc(C(C)(C)C)c(OC(=O)CCC(=O)O)c(C(C)(C)C)c1 [SUCCINOBUCOL]

IC50 [1]: 41 µM
Compound: CC(=O)OCC(O)COc1c(C(C)(C)C)ccc(SC(C)(C)Sc2cc(C(C)(C)C)c(O)c(C(C)(C)C)c2)c1C(C)(C)C (centres undefined)

IC50 [5]: > 40 µM
IC50 [6]: > 40 µM
IC50 [8]: > 40000 nM
Compound: CC(C)(Sc1cc(C(C)(C)C)c(O)c(C(C)(C)C)c1)Sc1cc(C(C)(C)C)c(O)c(C(C)(C)C)c1 [PROBUCOL]

IC50 [1]: 8 µM
Compound: CC(C)(Sc1cc(C(C)(C)C)c(O)c(C(C)(C)C)c1)Sc1ccc(C(C)(C)C)c(OC[C@H]2OC(O)[C@H](O)[C@@H]2O)c1C(C)(C)C (some centres undefined)

IC50 [1]: 6 µM
Compound: CC(C)(Sc1cc(C(C)(C)C)c(O)c(C(C)(C)C)c1)Sc1ccc(C(C)(C)C)c(OCC(=O)NCC(=O)O)c1C(C)(C)C

IC50 [1]: 30 µM
Compound: CC(C)(Sc1cc(C(C)(C)C)c(O)c(C(C)(C)C)c1)Sc1ccc(C(C)(C)C)c(OCC(O)CO)c1C(C)(C)C (centres undefined)

IC50 [1]: 75 µM
Compound: CC(C)(Sc1cc(C(C)(C)C)c(O)c(C(C)(C)C)c1)Sc1ccc(C(C)(C)C)c(OCC(=O)N[C@@H](CCC(=O)O)C(=O)O)c1C(C)(C)C

IC50 [1]: 11 µM
Compound: CC(C)(Sc1cc(C(C)(C)C)c(O)c(C(C)(C)C)c1)Sc1cc(C(C)(C)C)c(OCCCC(=O)O)c(C(C)(C)C)c1 [ELSIBUCOL]
Activity (Rattus norvegicus [11]): Active

IC50 [1]: 55 µM
Compound: CC(C)(Sc1cc(C(C)(C)C)c(O)c(C(C)(C)C)c1)Sc1ccc(C(C)(C)C)c(O/C=C/CO)c1C(C)(C)C

IC50 [1]: > 50 µM
Compound: CCOCC(O)COc1c(C(C)(C)C)ccc(SC(C)(C)Sc2cc(C(C)(C)C)c(O)c(C(C)(C)C)c2)c1C(C)(C)C (centres undefined)

IC50 [1]: 7 µM
Compound: CC(C)(Sc1cc(C(C)(C)C)c(O)c(C(C)(C)C)c1)Sc1ccc(C(C)(C)C)c(OCCC(=O)O)c1C(C)(C)C

IC50 [6]: 1.9 µM
IC50 [1]: 10 µM
IC50 [7]: 10 µM
IC50 [8]: 1600 nM
Compound: CC(C)(Sc1cc(C(C)(C)C)c(O)c(C(C)(C)C)c1)Sc1ccc(C(C)(C)C)c(OC[C@H]2OC(O)[C@H](O)[C@@H](O)[C@@H]2O)c1C(C)(C)C (some centres undefined)
inhibition in vivo at 50 mg/kg (Mus musculus [4]): 58%
Activity (PBMN): Active
Activity (Syrian golden hamster [2]): 9
inhibition in vivo at 25 mg/kg (Mus musculus [9]): 29%
Activity (Syrian golden hamster [3]): 63

IC50 [1]: 125 µM
Compound: CC(C)(Sc1cc(C(C)(C)C)c(O)c(C(C)(C)C)c1)Sc1ccc(C(C)(C)C)c(OCCCCO)c1C(C)(C)C

IC50 [1]: > 50 µM
Compound: CC(=O)O[C@@H]1O[C@H](COc2c(C(C)(C)C)ccc(SC(C)(C)Sc3cc(C(C)(C)C)c(O)c(C(C)(C)C)c3)c2C(C)(C)C)[C@@H](OC(C)=O)[C@H](OC(C)=O)[C@H]1OC(C)=O

IC50 [1]: 30 µM
Compound: CC(C)(Sc1cc(C(C)(C)C)c(O)c(C(C)(C)C)c1)Sc1ccc(C(C)(C)C)c(O/C=C/C(=O)O)c1C(C)(C)C

IC50 [1]: 26 µM
Compound: CC(C)(Sc1cc(C(C)(C)C)c(O)c(C(C)(C)C)c1)Sc1ccc(C(C)(C)C)c(OC/C(N)=N/O)c1C(C)(C)C

IC50 [5]: 8 µM
IC50 [6]: 3.3 µM
IC50 [1]: 1 µM
IC50 [8]: 1200 nM
Compound: CC(C)(Sc1cc(C(C)(C)C)c(O)c(C(C)(C)C)c1)Sc1ccc(C(C)(C)C)c(OC[C@@H](O)[C@H](O)CO)c1C(C)(C)C
inhibition in vivo at 50 mg/kg (Mus musculus [4]): 58%
inhibition in vivo at 25 mg/kg (Mus musculus [9]): 29%
